Measurements: ChEMBL document CHEMBL4609999, “Novel alkoxyamide-based histone deacetylase inhibitors reverse cisplatin resistance in chemoresistant cancer cells” (Bioorg Med Chem, 2020)
Blank lines part the entries; values can stand above or below the compound they belong to. Active and inactive are the calls of the source. The calls are words filed in the database; no cut-off is given here.

Tests used:
[1] = biological target: Histone deacetylase; assay: Inhibition of HDAC in human Cal27 cells; type: cell-based; conditions: cal-27
[2] = biological target: Histone deacetylase 2 (Homo sapiens, UniProt Q92769); assay: Inhibition of recombinant human HDAC2
Chain of Histone deacetylase 2 (Q92769 whole entry): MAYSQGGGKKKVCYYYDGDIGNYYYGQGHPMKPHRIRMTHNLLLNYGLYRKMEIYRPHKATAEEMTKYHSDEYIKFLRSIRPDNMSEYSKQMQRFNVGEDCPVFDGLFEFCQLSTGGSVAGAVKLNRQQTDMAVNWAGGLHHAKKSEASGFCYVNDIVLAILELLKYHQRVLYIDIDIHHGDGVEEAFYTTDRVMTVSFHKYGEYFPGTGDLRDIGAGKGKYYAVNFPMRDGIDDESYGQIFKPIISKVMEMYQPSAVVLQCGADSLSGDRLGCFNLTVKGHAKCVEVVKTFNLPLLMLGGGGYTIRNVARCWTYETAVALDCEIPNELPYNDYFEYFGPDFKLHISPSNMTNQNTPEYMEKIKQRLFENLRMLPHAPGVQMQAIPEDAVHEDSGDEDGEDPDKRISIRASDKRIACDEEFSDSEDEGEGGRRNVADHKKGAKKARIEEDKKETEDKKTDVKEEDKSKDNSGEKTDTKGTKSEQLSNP

[3] = biological target: Histone deacetylase; assay: Inhibition of HDAC in human A2780 cells; type: cell-based
[4] = system: CAL-27; assay: Cytotoxicity against human CAL27 cells assessed as reduction in cell viability by MTT assay; type: functional, cell-based
[5] = biological target: T1, Histone deacetylase 8 (Homo sapiens, UniProt Q9BY41); assay: Inhibition of recombinant human HDAC8
T1 sequence (Q9BY41 whole entry): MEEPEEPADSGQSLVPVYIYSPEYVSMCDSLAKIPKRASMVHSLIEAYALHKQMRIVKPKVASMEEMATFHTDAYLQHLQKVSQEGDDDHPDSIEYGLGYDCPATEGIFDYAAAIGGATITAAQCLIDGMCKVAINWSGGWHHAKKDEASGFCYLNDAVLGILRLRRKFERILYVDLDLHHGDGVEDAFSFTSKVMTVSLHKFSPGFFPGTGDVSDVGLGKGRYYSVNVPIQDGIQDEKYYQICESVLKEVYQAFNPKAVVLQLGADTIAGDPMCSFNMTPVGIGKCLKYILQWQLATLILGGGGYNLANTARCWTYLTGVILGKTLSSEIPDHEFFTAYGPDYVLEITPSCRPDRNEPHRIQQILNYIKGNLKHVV

[6] = system: A2780; assay: Cytotoxicity against human A2780 cells assessed as reduction in cell viability by MTT assay; type: functional, cell-based
[7] = biological target: Histone deacetylase 4 (Homo sapiens, UniProt P56524); assay: Inhibition of recombinant human HDAC4
Chain of Histone deacetylase 4 (P56524 whole entry): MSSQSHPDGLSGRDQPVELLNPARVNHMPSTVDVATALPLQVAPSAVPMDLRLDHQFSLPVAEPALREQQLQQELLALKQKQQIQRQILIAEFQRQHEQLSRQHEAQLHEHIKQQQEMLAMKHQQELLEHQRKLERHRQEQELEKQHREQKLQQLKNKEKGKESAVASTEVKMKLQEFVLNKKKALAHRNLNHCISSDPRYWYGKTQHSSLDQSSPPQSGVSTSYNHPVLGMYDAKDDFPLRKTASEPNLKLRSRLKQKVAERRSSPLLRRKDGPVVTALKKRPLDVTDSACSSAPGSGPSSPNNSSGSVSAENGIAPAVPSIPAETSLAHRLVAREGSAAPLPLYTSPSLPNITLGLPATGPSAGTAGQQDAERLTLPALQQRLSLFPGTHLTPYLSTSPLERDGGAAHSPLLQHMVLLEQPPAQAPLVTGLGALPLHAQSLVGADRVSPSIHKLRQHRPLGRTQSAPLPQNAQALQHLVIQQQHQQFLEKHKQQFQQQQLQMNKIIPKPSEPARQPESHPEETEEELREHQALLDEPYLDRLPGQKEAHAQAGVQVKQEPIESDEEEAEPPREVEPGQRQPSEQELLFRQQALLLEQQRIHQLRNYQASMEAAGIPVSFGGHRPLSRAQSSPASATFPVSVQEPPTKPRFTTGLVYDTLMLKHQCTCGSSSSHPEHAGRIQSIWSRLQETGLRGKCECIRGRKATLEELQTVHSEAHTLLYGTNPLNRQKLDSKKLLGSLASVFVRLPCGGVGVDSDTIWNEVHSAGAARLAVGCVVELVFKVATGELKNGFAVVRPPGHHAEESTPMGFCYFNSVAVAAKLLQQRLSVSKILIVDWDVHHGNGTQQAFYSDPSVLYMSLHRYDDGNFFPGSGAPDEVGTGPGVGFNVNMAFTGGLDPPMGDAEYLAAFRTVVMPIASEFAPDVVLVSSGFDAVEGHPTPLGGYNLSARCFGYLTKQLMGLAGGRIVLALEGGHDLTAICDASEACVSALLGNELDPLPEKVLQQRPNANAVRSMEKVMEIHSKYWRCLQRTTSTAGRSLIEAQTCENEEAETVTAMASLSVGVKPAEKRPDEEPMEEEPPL

[8] = biological target: T2, Protein deacetylase HDAC6 (Homo sapiens, UniProt Q9UBN7); assay: Inhibition of recombinant human HDAC6
T2 sequence (Q9UBN7 whole entry): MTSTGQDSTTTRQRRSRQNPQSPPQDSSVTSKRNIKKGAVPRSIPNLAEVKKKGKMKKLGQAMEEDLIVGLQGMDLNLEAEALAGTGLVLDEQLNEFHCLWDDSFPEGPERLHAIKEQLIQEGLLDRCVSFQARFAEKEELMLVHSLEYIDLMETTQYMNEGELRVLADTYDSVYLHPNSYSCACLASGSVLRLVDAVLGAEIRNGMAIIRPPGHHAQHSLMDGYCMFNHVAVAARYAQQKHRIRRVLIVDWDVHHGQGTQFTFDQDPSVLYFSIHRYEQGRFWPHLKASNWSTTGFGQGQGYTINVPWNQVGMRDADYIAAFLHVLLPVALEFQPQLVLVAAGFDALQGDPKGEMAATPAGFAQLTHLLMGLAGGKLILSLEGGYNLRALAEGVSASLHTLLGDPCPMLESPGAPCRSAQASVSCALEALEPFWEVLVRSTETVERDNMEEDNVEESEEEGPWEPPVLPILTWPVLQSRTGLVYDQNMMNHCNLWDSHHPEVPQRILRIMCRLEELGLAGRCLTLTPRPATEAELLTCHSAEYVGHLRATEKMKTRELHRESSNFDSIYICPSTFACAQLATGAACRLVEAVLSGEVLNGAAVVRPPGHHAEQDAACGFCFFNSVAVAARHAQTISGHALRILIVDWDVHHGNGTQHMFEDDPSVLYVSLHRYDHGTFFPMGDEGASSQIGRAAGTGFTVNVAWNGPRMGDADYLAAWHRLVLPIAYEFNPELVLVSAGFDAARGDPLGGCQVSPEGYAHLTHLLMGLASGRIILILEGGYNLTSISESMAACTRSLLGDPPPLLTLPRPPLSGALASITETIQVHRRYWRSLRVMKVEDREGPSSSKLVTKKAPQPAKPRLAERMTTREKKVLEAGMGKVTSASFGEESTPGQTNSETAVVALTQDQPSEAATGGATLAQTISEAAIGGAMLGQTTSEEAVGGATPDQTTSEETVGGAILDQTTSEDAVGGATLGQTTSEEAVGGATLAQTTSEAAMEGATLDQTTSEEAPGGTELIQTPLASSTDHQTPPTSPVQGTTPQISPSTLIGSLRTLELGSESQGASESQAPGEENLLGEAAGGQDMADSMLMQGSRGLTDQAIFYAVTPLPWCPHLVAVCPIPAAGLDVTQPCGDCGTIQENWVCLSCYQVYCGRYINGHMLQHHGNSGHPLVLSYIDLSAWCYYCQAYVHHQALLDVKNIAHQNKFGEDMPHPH

[9] = organism: Homo sapiens; assay: Potentiation of cisplatin-induced apoptosis in human Cal27CisR cells assessed as increase in caspase 3/7 activation at 0.8 uM incubated for 24 hrs followed by cisplatin addition by Hoechst 33342 staining based fluorescence assay; type: functional, cell-based
In short: (§1)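 Cal27 cells pretreated with HDACi at 0.4, 0.8 or 2.8 µM, then 24 h more with 3 µM cisplatin. Cal27CisR cells pretreated at 0.8 or 8 µM, then 24 h with 25 µM cisplatin. 100 µM cisplatin as positive control. Active caspase 3/7 imaged by green fluorescence, nuclei counterstained with Hoechst 33342 (blue).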

[10] = organism: Homo sapiens; assay: Induction of apoptosis in human Cal27CisR cells assessed as increase in caspase 3/7 activation at 0.8 uM incubated for 24 hrs by Hoechst 33342 staining based fluorescence assay; type: functional, cell-based
[11] = biological target: T3, Protein deacetylase HDAC6 (Homo sapiens) (UniProt Q9UBN7); assay: Inhibition of HDAC6 in human Cal27CisR cells assessed as increase in acetylated alpha-tubulin at 1.5 uM incubated for 24 hrs by immunoblot analysis; type: cell-based
T3 sequence (whole entry): T2 sequence (Q9UBN7 whole entry)
In short: (§2)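 Cal27 and Cal27CisR cells incubated 24 h with vehicle or with inhibitor at 1.5, 3 or 5 µM. Western blot for α-tubulin, acetyl-α-tubulin and acetyl-histone H3.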

[12] = biological target: T4, Class 1 histone deacetylase (Homo sapiens) (UniProt Q13547+O15379+Q92769+Q9BY41); assay: Inhibition of class 1 histone deacetylase in human CAL27 cells assessed as increase in H3 histone acetylation at 1.5 uM incubated for 24 hrs by immunoblot analysis; type: cell-based; conditions: CAL-27; in short: as §2
[13] = system: CAL-27; assay: Induction of apoptosis in human CAL27 cells assessed as increase in caspase 3/7 activation at 0.4 uM incubated for 24 hrs by Hoechst 33342 staining based fluorescence assay; type: functional, cell-based
[14] = biological target: T4, Class 1 histone deacetylase (Homo sapiens); assay: Inhibition of class 1 histone deacetylase in human Cal27CisR cells assessed as increase in H3 histone acetylation at 1.5 uM incubated for 24 hrs by immunoblot analysis; type: cell-based; in short: as §2
[15] = system: CAL-27; assay: Potentiation of cisplatin-induced apoptosis in human CAL27 cells assessed as increase in caspase 3/7 activation at 0.4 uM incubated for 24 hrs followed by cisplatin addition by Hoechst 33342 staining based fluorescence assay; type: functional, cell-based; in short: as §1
[16] = Potentiation of cisplatin-induced cytotoxicity against human Cal27CisR cells assessed as shift factor by measuring ratio of cisplatin IC50 to cisplatin IC50 in presence of compound at 0.8 uM incubated for 72 hrs followed by cisplatin addition and measured after 72 hrs by MTT assay; type: functional
In short: (§3)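 MTT shift assay. Cal27 cells received HDACi at 0.2, 0.4 or 1.4 µM; Cal27CisR cells received 0.8 or 6 µM. Cells were incubated 72 h with a cisplatin range. Shift factor = cisplatin IC50 alone / cisplatin IC50 with HDACi, significance by t-test (p<0.05). Pooled mean of ≥3 experiments, each in triplicate.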

[17] = biological target: T3, Protein deacetylase HDAC6 (Homo sapiens); assay: Inhibition of HDAC6 in human CAL27 cells assessed as increase in acetylated alpha-tubulin at 1.5 uM incubated for 24 hrs by immunoblot analysis; type: cell-based; conditions: CAL-27; in short: as §2
[18] = system: CAL-27; assay: Potentiation of cisplatin-induced cytotoxicity against human CAL27 cells assessed as shift factor by measuring ratio of cisplatin IC50 to cisplatin IC50 in presence of compound at 0.2 uM incubated for 72 hrs followed by cisplatin addition and measured after 72 hrs by MTT assay; type: functional; in short: as §3

SMILES: O=C(CCCCCONC(=O)c1cc(Br)cc(Br)c1)NO
IC50 [1]: 1800 nM | Ki [2]: 210 nM | IC50 [3]: 1650 nM | IC50 [4]: 3630 nM | Ki [5]: 4440 nM | IC50 [6]: 10200 nM | Ki [7]: 31800 nM | Ki [8]: 120 nM

SMILES: CC(C)(C)c1cc(C(=O)NOCCCCCC(=O)NO)cc(C(C)(C)C)c1
IC50 [1]: 1300 nM | Ki [2]: 1570 nM | IC50 [3]: 930 nM | IC50 [4]: 1000 nM | Ki [5]: 28100 nM | IC50 [6]: 1550 nM | Ki [7]: > 100000 nM | Ki [8]: 2150 nM

SMILES: Cc1cc(C)cc(C(=O)NOCCCCC(=O)NO)c1
IC50 [1]: 3360 nM | Ki [2]: 370 nM | IC50 [3]: 4240 nM | IC50 [4]: 8670 nM | Ki [5]: 22300 nM | IC50 [6]: 9340 nM | Ki [7]: > 100000 nM | Ki [8]: 420 nM

The remaining compounds from weak to strong by Ki [2], led by results:

IC50 [1]: 3770 nM | Ki [2]: 580 nM | IC50 [3]: 3790 nM | Ki [5]: 14700 nM | Ki [7]: > 100000 nM | Ki [8]: 100 nM
SMILES: O=C(CCCCCONC(=O)c1cc(F)cc(F)c1)NO
IC50 [4]: 7980 nM | IC50 [6]: 13700 nM

inhibition [11]: Active | IC50 [1]: 450 nM | Ki [2]: 60 nM | inhibition [12]: Active | IC50 [3]: 830 nM | inhibition [14]: Active | inhibition [17]: Active | Ki [5]: 5690 nM | Ki [7]: 49200 nM | Ki [8]: 30 nM
SMILES: COc1cc(OC)cc(C(=O)NOCCCCCC(=O)NO)c1
Activity [9]: Active | Activity [10]: Active | Activity [13]: Active | Activity [15]: Active | PF [16]: 12.8 | PF [18]: 3.79 | IC50 [4]: 720 nM | IC50 [6]: 890 nM
